These results are taken from ChEMBL document CHEMBL3232902, “PMPA and PMEA prodrugs for the treatment of HIV infections and human papillomavirus (HPV) associated neoplasia and cancer” (Eur J Med Chem, 2014).

The structures appear in SMILES notation. pEC50, pIC50: −log10 of the molar value.

The subject of data set [1] is Human immunodeficiency virus 1. Put plainly: Antiviral activity against Human immunodeficiency virus 1 3B infected in human CEM cells assessed as inhibition of virus-induced giant cell formation after 4 to 5 days by microscopic analysis. It is filed as functional, organism-based, CCRF-CEM. The procedure, abridged:
(§1)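 CEM cells (~3×10^5/mL) were infected with 100 CCID50/mL HIV-1 IIIB or HIV-2 ROD with compound dilutions. After 4–5 days at 37°C, syncytium formation was scored microscopically. EC50 is the concentration inhibiting giant cell formation by 50%.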

The test system of data set [2] is Human alphaherpesvirus 1. Nature of the data set: Antiviral activity against Herpes simplex virus KOS infected in HEL cells assessed as inhibition of virus-induced cytopathicity. It counts as functional, organism-based. The procedure, abridged: (§2)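 Confluent HEL cell cultures were inoculated with 100 CCID50 of virus in the presence of varying compound concentrations. Cytopathicity or plaque formation was scored once untreated infected controls reached completion. EC50 is the concentration inhibiting virus-induced cytopathicity by 50%.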
For orientation: Protection from cytopathic effect is a common read-out in antiviral testing.

A further data set deals with Vaccinia virus. Put plainly: Antiviral activity against Vaccinia virus Lederle infected in HEL cells assessed as inhibition of virus-induced cytopathicity. It is filed as functional, organism-based. Particulars: Orthopoxvirus vaccinia. The procedure, abridged:
as §2

Data set [3] is described as follows: (§3) Cytotoxicity against human CEM cells. It counts as cell-based, CCRF-CEM. Particulars: CEM (CCRF-CEM) cells.
Data set [4] can be described thus: Cytotoxicity against HEL cells assessed as change in cellular morphology by microscopic analysis. It is filed as cell-based. The following applies: human, read-out: MIC. The gist of the method: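 Uninfected HEL monolayers were exposed to compound. Minimal cytotoxic concentration is the concentration causing microscopically visible alteration of cell morphology.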

The next data set concerns Human alphaherpesvirus 2. Nature of the data set: Antiviral activity against Herpes simplex virus G infected in HEL cells assessed as inhibition of virus-induced cytopathicity. It counts as functional, organism-based, strain G. The gist of the method:
as §2

A further data set concerns L1210. Nature of the data set: Cytostatic activity against mouse L1210 cells after 48 hrs by coulter counting analysis. It is filed as functional, cell-based. The procedure, abridged:
(§4)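 (5-7.5)×10^4 cells/well were incubated with compound at 37°C, for 48 h (L1210) or 72 h (CEM, HeLa), then counted by Coulter counter. IC50 is the concentration inhibiting proliferation by 50%.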

Data set [5] deals with Human immunodeficiency virus 2. Put plainly: Antiviral activity against Human immunodeficiency virus type 2 ROD infected in human CEM cells assessed as inhibition of virus-induced giant cell formation after 4 to 5 days by microscopic analysis. It is filed as functional, organism-based, ISOLATE ROD, CCRF-CEM. The procedure, abridged: as §1
Data set [6] can be described thus: Prodrug activation assessed as carboxypeptidase Y (unknown origin)-mediated aminoacyl phosphonamidate ester formation at 3 mg at 25 degC up to 12 hrs by [31P]-NMR analysis. The gist of the method: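 Compound (3.0 mg) in acetone-d6 plus Trizma buffer pH 7.6 was recorded by 31P NMR at 25°C as control. Carboxypeptidase Y (0.1 mg in Trizma) was then added, and spectra were taken every 7 min over 12 h at 25°C.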

Data set [7] relates to Human alphaherpesvirus 1. Nature of the data set: Antiviral activity against thymidine kinase-deficient acyclovir-resistant Herpes simplex virus KOS infected in HEL cells assessed as inhibition of virus-induced cytopathicity. It is filed as functional, organism-based. Particulars: Human alphaherpesvirus 1, KOS. The gist of the method: as §2
Data set [8] deals with CCRF-CEM. Nature of the data set: Cytostatic activity against human CEM cells after 72 hrs by coulter counting analysis. It is filed as functional, cell-based. The gist of the method:
as §4

Data set [9] has as its system HeLa. Put plainly: Cytostatic activity against human HeLa cells after 72 hrs by coulter counting analysis. It is filed as functional, cell-based. The procedure, abridged:
as §4

Data set [10] relates to CCRF-CEM. The data set is described as §3. Particulars: ccrf-cem. It counts as cell-based.
A further data set concerns SiHa. Put plainly: Antiproliferative activity against human SiHa cells infected with HPV-16 after 72 hrs by flow cytometric analysis. It counts as functional, cell-based. The gist of the method:
(§5)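 SiHa (HPV16+), HeLa (HPV18+) and C33A (HPV-) cervical carcinoma lines grown in DMEM with 10% FBS at 37°C, 5% CO2. Seeded 4×10^3 cells/well and left to adhere 24 h. Treated in triplicate with 1, 10 and 100 μM of compound formulated in ~1% DMSO/PBS pH 7.4.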
(In general: In flow cytometry, cells or beads pass a laser one at a time.)

Data set [11] relates to HeLa. Put plainly: Antiproliferative activity against human HeLa cells infected with HPV-18 after 72 hrs by flow cytometric analysis. It is filed as functional, cell-based. The following applies: hela. The gist of the method:
as §5

A short description of data set [12]: Antiproliferative activity against human C33A cells after 72 hrs by flow cytometric analysis. Particulars: c-33-a. It is filed as cell-based, C-33-A. The gist of the method: as §5
The test system of data set [13] is Human immunodeficiency virus 1. Put plainly: microbe, parasite or virus in culture. Particulars: Human immunodeficiency virus 1, 3B, MT2.
The nature of data set [14]: Cytotoxicity against human MT2 cells.

For the molecule `C[C@H](NP(=O)(COCCn1cnc2c(N)ncnc21)Oc1cccc2c1CCCC2)C(=O)OCC(C)(C)C` (stereo not given in full), the pEC50 was 7.77 in data set [1] (Human immunodeficiency virus 1, 3B, CCRF-CEM); 6.89 with Human alphaherpesvirus 1 [2] (Human alphaherpesvirus 1, KOS, HEL); 5.89 in the data set with Vaccinia virus; 7.30 in the data set with Human alphaherpesvirus 2 (Human alphaherpesvirus 2, strain G, HEL); 8.15 in data set [5] (Human immunodeficiency virus 2, ISOLATE ROD, CCRF-CEM); 6.92 in the data set on Human alphaherpesvirus 1 [7]. In data set [3], this molecule yielded a CC50 of 0.019 µM. Further, the MCC in data set [4] is more than 100 µM. Besides, the pIC50 in the data set on L1210 (Mus musculus, L1210, 48 h) is 7.59; in the data set on CCRF-CEM [8] (Homo sapiens, CCRF-CEM, 72 h) it was 7.72; in the data set on HeLa [9] (Homo sapiens, HeLa, 72 h), 6.35. In addition, in [6], the Drug metabolism entry is recorded as “metabolite_detected”.
`C[C@H](Cn1cnc2c(N)ncnc21)OCP(=O)(N[C@@H](C)C(=O)OCC(C)(C)C)Oc1cccc2ccccc12` (mixture of isomers): the pEC50 in [1] (ccrf-cem) was 8.52; in the data set with Human alphaherpesvirus 1 [2] (hel) it was 5.70; with Human alphaherpesvirus 2 (hel), 6.10; in [5] (ccrf-cem), 8.40. Further, it took 3.9 µM to reach half-maximal cytotoxicity in the data set on CCRF-CEM [10] (CC50). Moreover, the pIC50 in the data set with SiHa is 5.11; in the data set on HeLa [11] it was 5.21; in the data set with L1210 (l1210) it was 5.66; in data set [12], 5.22; in the data set with CCRF-CEM [8] (ccrf-cem) it was 5.41; with HeLa [9] (hela) it was 4.92.
Molecule `CC(C)OC(=O)[C@H](C)N[P@](=O)(CO[C@H](C)Cn1cnc2c(N)ncnc21)Oc1ccccc1` [TENOFOVIR ALAFENAMIDE] showed a pEC50 in data set [13] of 8.30. For the same molecule, the CC50 in data set [14] was 40 µM.

By pEC50 is commonly meant the negative decadic logarithm of the EC50, by convention in mol/L. For orientation: CC50 means the concentration giving 50% cytotoxicity. A higher CC50 goes with better tolerance by the cells. The pIC50 is the IC50 on a negative log10 scale, so that one unit is a factor of ten. Higher therefore signals a small IC50.
